# Assay outcomes deposited in PubChem BioAssay by The Scripps Research Institute Molecular Screening Center.
# SIAE primary: human SIAE inhibitors, primary screen, biochemical, fluorescence polarization, FP-Rh probe, 1536-well HTS. inhibition, % at 9.66 µM. SIAE FP-Rh probe binding. Sialate O-acetylesterase (Homo sapiens), Q9HAT2. hit rate 0.69% among 370,000;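 active means inhibition above a cutoff: mean of compounds within the control limits plus 3 SD of those, cut at about 17% in these data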;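 further: 0% = plate median of compound wells and 100% = probe without SIAE protein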
# HTRA1 inhibitor: HTRA1 serine protease inhibitors, primary screen, biochemical, fluorescence polarization, HTS | Q92743 | recombinant HTRA1, FP-rhodamine activity-based probe | inhibition, % at 5.96 µM | hit rate 0.5% among 340,000; in the data active means inhibition above about 36%;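 further: 0% = enzyme with DMSO and 100% = wells lacking enzyme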
# PRMT1 FP inh: PRMT1 methyltransferase inhibitors, primary screen, biochemical, fluorescence polarization | Protein arginine N-methyltransferase 1 (Homo sapiens), Q99873 | recombinant PRMT1, activity-based probe fluorescence polarization | inhibition, % at 2.79 µM | hit rate 1.3% among 370,000;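 active means inhibition above about 21% made by adding two undisclosed values, limit read from the data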
# Target sequence (Q99873 whole entry, looked up): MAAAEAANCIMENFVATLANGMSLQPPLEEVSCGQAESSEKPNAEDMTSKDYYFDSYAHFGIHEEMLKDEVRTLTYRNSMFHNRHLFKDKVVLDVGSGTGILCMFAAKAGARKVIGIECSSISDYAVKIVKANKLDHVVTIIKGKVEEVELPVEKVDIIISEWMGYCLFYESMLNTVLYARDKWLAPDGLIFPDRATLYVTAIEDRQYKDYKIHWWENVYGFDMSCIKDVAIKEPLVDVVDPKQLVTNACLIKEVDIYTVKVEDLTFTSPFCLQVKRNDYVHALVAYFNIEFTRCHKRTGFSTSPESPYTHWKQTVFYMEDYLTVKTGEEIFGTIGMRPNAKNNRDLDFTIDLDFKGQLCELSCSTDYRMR
# TCR CD3 inh: inhibitors of human TCR-CD3 interaction, primary screen, biochemical, fluorescence, TAMRA-labeled TCR probe. inhibition, % at 9.4 µM. hit rate 0.37% among 360,000. AID 651800, 2012. T-cell receptor (TCR); in the data active means inhibition above about 19%;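 further: recombinant mutant TCR 2C K166C tagged with TAMRA read by polarization; 0% = receptor in buffer alone and 100% = receptor with positive control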
# mABHD4 FP: ABHD4 inhibitors, primary screen, biochemical, fluorescence polarization, mouse. (Lyso)-N-acylphosphatidylethanolamine lipase (Mus musculus), Q8VD66. hit rate 0.54% among 370,000. AID 720543, 2013. purified mABHD4, FP-Rh probe fluorescence polarization. inhibition, % at 8.92 µM;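 active means inhibition exceeding the mean over every tested compound plus 3 SD, cut at about 30% in these data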;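 further: 0% = plate median of compound wells and 100% = S159A mutant with DMSO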
#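 Material: mouse ABHD4 enzyme, wild type; Benchmarks: S159A mutant high control, sample median low control; Buffer or medium: HEPES pH 7.0, NaCl, Pluronic buffer; Signal: fluorescence polarization; Read-out: percent inhibition of probe binding, normalized to plate controls; Timing: pre-incubation 45 min, probe exposure 60 min, at 25 °C; Dosing: 8.92 µM, single dose.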
# Starred values were filed as active, the others as inactive; . = no result given. Sampled rows, rich in hits. Any-hit rate of the full collection: about 2.5%.
SMILES,SIAE primary,HTRA1 inhibitor,PRMT1 FP inh,TCR CD3 inh,mABHD4 FP
Cc1nnc(SCC(=O)Nc2nccs2)n(N)c1=O,-4,8,-1,-2,3
O=C1CCCC2=C1C(c1cccs1)Nc1ccc3ncccc3c12 (stereo not given),3,4,4,-3,6
CCOc1ccc(N2C(=O)CC(N3CCN(c4ccc([N+](=O)[O-])cc4)CC3)C2=O)cc1 (stereo not given),2,1,10,-3,5
CC(O)C1CCC2C3CCC4CC(O)CCC4(C)C3C(=O)CC12C (stereo not given),2,1,3,3,-1
O=C(COc1ccc(-c2nnco2)cc1)N1CCOCC1,3,6,-4,6,-2
C=C1C(=O)[C@@]23[C@H](O)C[C@@H]4C(C)(C)CC[C@H](O)[C@]4(C)[C@@H]2C[C@H](O)[C@@H]1[C@H]3O,4,-4,22*,-4,-1
O=C(C[C@H]1C[C@H](C(=O)N2CCOCC2)[C@@]2(CCC3CCCC3)c3[nH]c4cc(-c5ccco5)ccc4c3CCN2C1=O)NCc1ccco1,0,2,22*,-11,0
COc1cc(C(=O)NC2CCCCN(Cc3ccc(Cl)cc3)C2=O)cc(OC)c1OC (stereo not given),7,.,2,.,2
COc1ccc(/C=C2\SC(=O)NC2=S)cc1OC,-2,0,47*,-8,6
CCOC(=O)C(C(=O)OCC)C(C[N+](=O)[O-])c1ccccc1 (stereo not given),0,2,3,0,-1
COCCN=C1NN=C(c2ccc(NC(C)=O)cc2)CS1,-7,8,22*,1,5
CCCCn1c(=O)[nH]c(=O)c2c1nc(CN(C)Cc1cccc(OC)c1OC)n2CCC,-12,4,6,-2,12
CCOc1ncccc1C(=O)Nc1cccc(S(=O)(=O)N2CCOCC2)c1,4,4,-2,4,-1
CCN1CCN(C2=C(NS(=O)(=O)c3ccc(Br)cc3)C(=O)c3ccccc3C2=O)CC1,9,6,22*,0,6
Nc1cc(-c2ccncc2)c[nH]c1=O,0,5,24*,-4,5
COc1ccc2c(c1)[C@@]1(OCCC=C[C@H]1C)C(=O)N2Cc1ccc(F)cc1,5,.,0,0,3
O=C(Nc1nc2ccccc2s1)c1cnccn1,-7,-1,1,-6,-2
COc1ccc(NC(=S)NC(NC(=O)CCl)C(Cl)(Cl)Cl)c([N+](=O)[O-])c1 (stereo not given),.,42*,.,.,.
COCCCN(C(=O)CSc1nc2ccccc2c(=O)n1C)c1c(N)n(Cc2ccccc2)c(=O)[nH]c1=O,7,8,23*,1,9
CCCCNC(=O)c1cc(-c2ccccc2)sc1N,8,.,11,-2,5
NC(=O)C1CCN(CC(=O)NC(=O)NC2CCCC2)CC1,0,8,0,1,-4
CC(C)N=C(N)N=C(N)Nc1ccc(Cl)cc1,-5,6,-6,8,2
CCn1c(=S)[nH]c2scc(-c3cccs3)c2c1=O,5,6,23*,0,-14
COC(=O)CCC(=O)NC(=S)Nc1ccccc1F,14,5,3,-6,3
Cc1ccc(C2=NN=C(NC(=O)CSc3nc(C)cc(C)n3)SC2)cc1,-3,.,91*,-1,4
SMILES,SIAE primary,HTRA1 inhibitor,PRMT1 FP inh,TCR CD3 inh,mABHD4 FP
CN(C)c1ccc(C(=S)N2CCN(c3ccc([N+](=O)[O-])cc3)CC2)cc1,10,5,23*,1,1
COc1ccc2c(c1)C1C=CCC1C(c1cc3c(cc1Br)OCO3)N2 (stereo not given),5,32,6,2,8
CCCCCCCCNS(=O)(=O)CC1NCc2cc(F)ccc21 (stereo not given),0,.,-3,.,-18
Cc1ccc(CNC(=O)c2cn(C)c(=O)c3c2c2ccccc2n3C)o1,-4,8,22*,-2,-3
O=CN/C=C/c1cc(O)ccc1O,17,11,48*,6,19
CNC(=O)C1(CC(C)C)C=CCN1C(C)=O (stereo not given),17*,2,-4,-4,0
